Blank lines part the entries; values can stand above or below the compound they belong to. Calls of active or inactive are those of the source. No cut-off for these calls is given here.
Columns and labels:
Assay type in all cases: cell-based
[1] = target: Glutamate NMDA receptor; Grin1/Grin2a (Rattus norvegicus) (UniProt P35439+Q00959); experiment: Potentiation of rat recombinant GluN1/GluN2A expressed in Xenopus laevis oocytes assessed as increase in glutamate/glycine-induced current response at 30 uM by two-electrode voltage clamp technique relative to control
How it was run: (§1)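 Two-electrode voltage clamp at −40 mV on Xenopus oocytes coexpressing GluN1 with GluN2A, 2B, 2C or 2D. […] Compounds came from 20 mM DMSO stocks, with 0.05–0.5% final DMSO. Some GluN2A oocytes were injected with K-BAPTA to limit current run-up. Recording solution was pH 7.4, 23 °C.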

[2] = target: Glutamate NMDA receptor; Grin1/Grin2b (Rattus norvegicus) (UniProt P35439+Q00960); experiment: Potentiation of rat recombinant GluN1/GluN2B expressed in Xenopus laevis oocytes assessed as increase in glutamate/glycine-induced current response at 30 uM by two-electrode voltage clamp technique relative to control; how it was run: as §1
[3] = target: Glutamate NMDA receptor; Grin1/Grin2c (Rattus norvegicus) (UniProt P35439+Q00961); experiment: Potentiation of rat recombinant GluN1/GluN2C expressed in Xenopus laevis oocytes assessed as increase in glutamate/glycine-induced current response at 30 uM by two-electrode voltage clamp technique relative to control; how it was run: as §1
[4] = target: Ionotropic glutamate receptor NMDA 1/2D (Rattus norvegicus) (UniProt P35439+Q62645); experiment: Potentiation of rat recombinant GluN1/GluN2D expressed in Xenopus laevis oocytes assessed as increase in glutamate/glycine-induced current response at 30 uM by two-electrode voltage clamp technique relative to control; how it was run: as §1
[5] = target: Glutamate NMDA receptor; Grin1/Grin2c (Rattus norvegicus, UniProt P35439+Q00961); experiment: Potentiation of rat recombinant GluN1/GluN2C expressed in Xenopus laevis oocytes assessed as increase in glutamate/glycine-induced current response by two-electrode voltage clamp technique relative to control

SMILES: COC(=O)c1ccc(C2C(C(=O)c3ccncc3)=C(O)C(=O)N2CCc2c[nH]cn2)cc1 (centres undefined)
Activity [1]: 101% | Activity [2]: 95% | Activity [3]: 89% | Activity [4]: 94%

SMILES: COC(=O)c1ccc(C2C(C(C)=O)=C(O)C(=O)N2CCc2c(C)[nH]c3ccccc23)cc1 (stereo in doubt; 106a)
max activation [3]: 259%

SMILES: COC(=O)c1ccc(C2C(C(=O)c3ccncc3)=C(O)C(=O)N2CCn2cnc3ccccc32)cc1 (centres undefined)
Activity [1]: 104% | Activity [2]: 107% | Activity [3]: 84% | Activity [4]: 89%

SMILES: CCOC(=O)c1ccc(C2C(C(C)=O)=C(O)C(=O)N2CCc2c(C)[nH]c3ccccc23)cc1 (centres undefined)
Activity [1]: 108% | Activity [2]: 99% | Activity [3]: 220% | max activation [3]: 265% | Activity [4]: 85% | EC50 [5]: 13 µM

SMILES: COC(=O)c1ccc(C2C(C(=O)c3cccnc3)=C(O)C(=O)N2CCc2c[nH]c3c(Cl)cccc23)cc1 (centres undefined)
Activity [1]: 90% | Activity [2]: 85% | Activity [3]: 127% | max activation [3]: 128% | Activity [4]: 78% | EC50 [5]: 7 µM

SMILES: COC(=O)c1ccc(C2C(C(=O)c3ccccc3)=C(O)C(=O)N2CCc2c[nH]c3ccccc23)cc1 (centres undefined)
Activity [1]: 116% | Activity [2]: 85% | Activity [3]: 143% | max activation [3]: 161% | Activity [4]: 79% | EC50 [5]: 17 µM

SMILES: COC(=O)c1ccc(C2C(C(C)=O)=C(O)C(=O)N2CCc2c[nH]c3ccccc23)c(OC)c1 (centres undefined)
Activity [1]: 102% | Activity [2]: 83% | Activity [3]: 132% | max activation [3]: 183% | Activity [4]: 100% | EC50 [5]: 46 µM

SMILES: COC(=O)c1ccc(C2C(C(=O)c3cccnc3)=C(O)C(=O)N2CCc2c[nH]c3cccc(C)c23)cc1 (centres undefined)
Activity [1]: 112% | Activity [2]: 70% | Activity [3]: 85% | Activity [4]: 74%

SMILES: COC(=O)c1ccc(C2C(C(=O)c3cccnc3)=C(O)C(=O)N2CCc2c[nH]c3ccc(OC)cc23)cc1 (centres undefined)
Activity [1]: 112% | Activity [2]: 90% | Activity [3]: 94% | Activity [4]: 91%

SMILES: CN(C)C(=O)c1ccc(C2C(C(=O)c3cccnc3)=C(O)C(=O)N2CCc2c[nH]c3ccccc23)cc1 (centres undefined)
Activity [1]: 118% | Activity [2]: 86% | Activity [3]: 101% | Activity [4]: 89%

SMILES: CNC(=O)c1ccc(C2C(C(=O)c3cccnc3)=C(O)C(=O)N2CCc2c[nH]c3ccccc23)cc1 (centres undefined)
Activity [1]: 96% | Activity [2]: 105% | Activity [3]: 93% | Activity [4]: 89%

SMILES: COC(=O)c1ccc(C2C(C(C)=O)=C(O)C(=O)N2CCc2c(C)[nH]c3ccccc23)cc1 (racemic)
Activity [1]: 97% | Activity [2]: 88% | Activity [3]: 179% | max activation [3]: 217% | Activity [4]: 95%

SMILES: N#Cc1ccc(C2C(C(=O)c3cccnc3)=C(O)C(=O)N2CCc2c[nH]c3ccccc23)cc1 (centres undefined)
Activity [1]: 98% | Activity [2]: 89% | Activity [3]: 100% | Activity [4]: 94%

SMILES: NS(=O)(=O)c1ccc(C2C(C(=O)c3cccnc3)=C(O)C(=O)N2CCc2c[nH]c3ccccc23)cc1 (centres undefined)
Activity [1]: 86% | Activity [2]: 82% | Activity [3]: 123% | max activation [3]: 130% | Activity [4]: 83%

SMILES: CNS(=O)(=O)c1ccc(C2C(C(=O)c3cccnc3)=C(O)C(=O)N2CCc2c[nH]c3ccccc23)cc1 (centres undefined)
Activity [1]: 74% | Activity [2]: 88% | Activity [3]: 114% | Activity [4]: 73%

SMILES: COC(=O)c1ccc(C2C(C(C)=O)=C(O)C(=O)N2CCc2ccccc2)cc1 (centres undefined)
Activity [1]: 108% | Activity [2]: 117% | Activity [3]: 95% | Activity [4]: 99%

SMILES: NC(=O)c1ccc(C2C(C(=O)c3cccnc3)=C(O)C(=O)N2CCc2c[nH]c3ccccc23)cc1 (centres undefined)
Activity [1]: 101% | Activity [2]: 92% | Activity [3]: 90% | Activity [4]: 91%

SMILES: COC(=O)c1ccc(C2C(C(C)=O)=C(O)C(=O)N2CCc2c(C)[nH]c3ccccc23)cc1 (stereo in doubt; 106b)
Activity [3]: inactive

SMILES: COC(=O)c1ccc(C2C(C(=O)c3cccnc3)=C(O)C(=O)N2CCc2coc3ccccc23)cc1 (centres undefined)
Activity [1]: 96% | Activity [2]: 83% | Activity [3]: 113% | Activity [4]: 80%

SMILES: COC(=O)c1ccc(C2C(C(=O)c3ccncc3)=C(O)C(=O)N2Cc2c[nH]c3ccccc23)cc1 (centres undefined)
Activity [1]: 106% | Activity [2]: 101% | Activity [3]: 84% | Activity [4]: 87%

SMILES: COC(=O)c1ccc(C2C(C(=O)c3cccnc3)=C(O)C(=O)N2CCCc2c[nH]c3ccccc23)cc1 (centres undefined)
Activity [1]: 96% | Activity [2]: 93% | Activity [3]: 84% | Activity [4]: 98%

SMILES: COC(=O)c1ccc(C2C(C(=O)c3ccccn3)=C(O)C(=O)N2CCc2c[nH]c3ccccc23)cc1 (centres undefined)
Activity [1]: 106% | Activity [2]: 78% | Activity [3]: 97% | Activity [4]: 75%

SMILES: COC(=O)c1ccc(C2C(C(=O)c3cccc(OC)c3)=C(O)C(=O)N2CCc2c[nH]c3ccccc23)cc1 (centres undefined)
Activity [1]: 92% | Activity [2]: 90% | Activity [3]: 109% | Activity [4]: 80%

SMILES: COC(=O)c1ccc(C2C(C(=O)c3cccnc3)=C(O)C(=O)N2CCc2cn(C)c3ccccc23)cc1 (centres undefined)
Activity [1]: 111% | Activity [2]: 87% | Activity [3]: 106% | Activity [4]: 85%

Other lines, results leading:

Activity [1]: 100% | Activity [2]: 94% | Activity [3]: 93% | Activity [4]: 88%
SMILES: CC(=O)C1=C(O)C(=O)N(CCc2c[nH]c3ccccc23)C1c1ccc(C(=O)O)cc1 (centres undefined)

Activity [1]: 96% | Activity [2]: 95% | Activity [3]: 102% | Activity [4]: 83%
SMILES: CC(=O)C1=C(O)C(=O)N(CCc2c[nH]c3ccccc23)C1c1ccc(C(=O)OC(C)C)cc1 (centres undefined)

Activity [1]: 99% | Activity [2]: 83% | Activity [3]: 114% | Activity [4]: 93%
SMILES: COC(=O)c1ccc(C2C(C(C)=O)=C(O)C(=O)N2CCc2c[nH]c3ccccc23)cc1F (centres undefined)

Activity [1]: 108% | Activity [2]: 91% | Activity [3]: 88% | Activity [4]: 86%
SMILES: COC(=O)c1ccc(C2C(C(C)=O)=C(O)C(=O)N2CCc2c[nH]c3ccccc23)cc1C (centres undefined)

Activity [1]: 106% | Activity [2]: 83% | Activity [3]: 94% | Activity [4]: 77%
SMILES: CC(=O)C1=C(O)C(=O)N(CCc2c[nH]c3ccccc23)C1c1ccc([N+](=O)[O-])cc1 (centres undefined)

Activity [1]: 99% | Activity [2]: 81% | Activity [3]: 85% | Activity [4]: 66%
SMILES: CC(=O)C1=C(O)C(=O)N(CCc2c[nH]c3ccccc23)C1c1ccc(C(=O)OC(C)(C)C)cc1 (centres undefined)

Activity [1]: 88% | Activity [2]: 78% | Activity [3]: 99% | Activity [4]: 93%
SMILES: COC(=O)c1ccccc1C1C(C(C)=O)=C(O)C(=O)N1CCc1c[nH]c2ccccc12 (centres undefined)

Activity [1]: 93% | Activity [2]: 85% | Activity [3]: 102% | Activity [4]: 75%
SMILES: COC(=O)c1ccc(C2C(C(C)=O)=C(N)C(=O)N2CCc2c[nH]c3ccccc23)cc1 (centres undefined)

Activity [1]: 88% | Activity [2]: 95% | Activity [3]: 113% | Activity [4]: 83%
SMILES: COC(=O)c1ccc(C2C(C(C)=O)=C(O)C(=O)N2CCc2c[nH]c3ccccc23)cc1Cl (centres undefined)

Activity [1]: 99% | Activity [2]: 88% | Activity [3]: 94% | Activity [4]: 94%
SMILES: COC(=O)c1cccc(C2C(C(C)=O)=C(O)C(=O)N2CCc2c[nH]c3ccccc23)c1 (centres undefined)

Activity [1]: 98% | Activity [2]: 80% | Activity [3]: 92% | Activity [4]: 86%
SMILES: COC(=O)c1ccc(C2C(C(C)=O)=C(O)C(=O)N2CCc2c[nH]c3ccccc23)cc1OC (centres undefined)
